The structures appear in SMILES notation. About 250 (0.93%) of roughly 27,000 compounds were called active. This is one part of a sample in which actives are shown more often than they occur.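 The calls were made as follows: active = mutant luminescence inhibited past about 50% while wild type luminescence and mutant growth stay under set limits (limit read from the data); inconclusive = mutant versus wild type luminescence inhibition gap past a set limit; inactive = the rest.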

As usually defined, the inhibition is the relative decrease from the control value, in per cent.

The nature of this assay: GCN4-lacZ reporter reduction in eIF2B-epsilon mutant yeast, primary screen, S. cerevisiae, eIF2B-epsilon R284H, Beta-Glo luminescence (AID 688). The settings on record: growth inhibition: measured here: mutant yeast growth, toxicity, concentration not given here; inhibition: stronger effect = higher value, screened at 25 µM (by protocol). Summed up:
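material = yeast eIF2B-epsilon R284H mutant carrying GCN4–beta-galactosidase fusion | schedule = 16 h growth with compound at 30 °C, 90 min Beta-Glo step | measured by = luminescence and A595 | compound dosing = one concentration, 25 µM, 0.25% DMSO | read-out basis = % inhibition of reporter signal and growth versus controls | buffer or medium = YPD medium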
In the case of `Nn1c(Cc2cccc3ccccc23)nnc1SCC(=O)N1CC(=O)Nc2ccccc21`, the growth inhibition was found to be 7.35% and the inhibition is 9.26% (inactive). Consider `CCOc1ccc(NC(=O)CN(C)CC(=O)Nc2cccc(Cl)c2C)cc1OCC`, for which the growth inhibition was -23.8% and the inhibition was 30.2% (inactive).

`CCN(CC)CCNC(=O)CCCCCn1c(=O)[nH]c2cc(C(=O)OC)ccc2c1=O`: the growth inhibition came out at 3.33% and the inhibition was 12.9% (inactive). `CC(C)CC(N=C1NC(C)(C)Cc2ccccc21)C(=O)O` (stereo not drawn): the growth inhibition turned out to be 21.1% and the inhibition is 6.22% (inactive).

Turning to `Cc1ccc(C(=O)N/N=C/c2sc(=O)n(Cc3cccc(C(=O)O)c3)c2Cl)cc1`, the growth inhibition came out at -9.52% and the inhibition was 18.2% (inactive). With `COc1ccc(Nc2nc(=O)[nH]nc2C)cc1`, the growth inhibition is 20.6% and the inhibition is 25.8% (inactive). Take `CC(=O)Nc1ccc(NC(=O)CSCc2cnn(-c3ccccc3)c2-n2cccc2)cc1`: the growth inhibition was -16.7% and the inhibition was 13.1% (inactive). The matching figures for `CCCOc1cc(C)c(S(=O)(=O)n2nnc3ccccc32)cc1C`: 12.9% and 11.9% (inactive). `C/C=C/C(=O)Nc1nnc(C(C)C)s1`: the inhibition is 1.35% (inactive). For the compound `COc1ccc(OC)c(NC(=O)CN2CCN(C(=O)c3ccco3)CC2)c1`, the growth inhibition is 18.5% and the inhibition is 17.4% (inactive). For `O=c1[nH][nH]c(C(F)(F)F)c1C=NCc1ccccc1Cl`, the growth inhibition is 12.5% and the inhibition was 12% (inactive). The corresponding values for `COc1ccc(C2CC(=O)C=C(NCC3CCCO3)C2)cc1` (stereo not drawn) are 10.8% and 17.6% (inactive). Consider `CC(=O)NC(C)(C)C1CC=C(C)/C(=N\O)C1` (stereo not drawn), for which the growth inhibition came out at -23.8% and the inhibition was -13.5% (inactive). With `CCOC(=O)c1[nH]c2ccc(OC)cc2c1NC(=O)N1CCOCC1`, the inhibition was -48.6% (inactive). As for `Cc1ccc(C(=O)Nc2ccccc2C(=O)NC2CCCCC2)cc1S(=O)(=O)N1CCOCC1`, the growth inhibition was -23.3% and the inhibition was 29% (inactive). With `O=C(NC1(C(F)(F)F)NC(=O)N(Cc2cccnc2)C1=O)c1ccccc1Cl` (stereo not drawn), the growth inhibition was -9.52% and the inhibition is 12.7% (inactive).

`COc1cc(OC)nc(NC(=O)CCl)n1`: the growth inhibition was -16.7% and the inhibition was 3.82% (inactive). As to `COc1ccc(CN(CC(=O)NC2CCCC2)C(=O)CCC(=O)Nc2cc(C)on2)cc1`, the growth inhibition was determined as -15.6% and the inhibition was -35.1% (inactive). The matching figures for `CCCCOC(=O)Cn1c(=N)n(CCN(CC)CC)c2ccccc21`: 19.4% and 17.1% (inactive).

Consider `COc1ccc(-c2cc(C(=O)NCc3ccco3)no2)cc1OC`, for which the growth inhibition amounted to 2.7% and the inhibition is 19.9% (inactive). Regarding `CCOC(=O)C1=C(CSc2nnnn2C)N(C)C(=O)NC1c1ccccc1` (stereo not drawn), the growth inhibition is -2.7% and the inhibition is 19.9% (inactive).

On to `O=C1c2ccccc2C(=O)N1CCCc1nc(-c2ccccc2)no1`, for which the growth inhibition is -5.56% and the inhibition was -17.2% (inactive). Regarding `COCC(=O)Nc1ccc(Br)cc1`, the growth inhibition worked out at -9.52% and the inhibition was -24.5% (inactive). Turning to `COC(=O)c1ccc(Sc2ccc(F)cc2)c(N)c1`, the growth inhibition is 27% and the inhibition is 23.2% (inactive).

`CC1(C)Cc2c(sc3nc(SCC(=O)NCc4ccccc4)n(-c4ccccc4)c(=O)c23)CS1`: the growth inhibition is -11.9% and the inhibition was -11% (inactive). For `COc1ccccc1N=C1SC(C)CN1C(=O)C1CCC1` (stereo not drawn), the growth inhibition was 4.55% and the inhibition was 26.9% (inactive).

With `CCC(=O)c1ccc(OCC(O)CN2CC(C)OC(C)C2)cc1` (stereo not drawn), the growth inhibition was 4.55% and the inhibition is -8.08% (inactive). On to `Cc1cc(C)n(-c2cc(Oc3ccccc3)ncn2)n1`, for which the growth inhibition was found to be -5.56% and the inhibition was 0% (inactive).

In the case of `CCOC(=O)CSc1nncc2ccc(OC)c(OC)c12`, the inhibition is 50.1% (active). With `CC(C)(C)c1ccc(C(=O)NCC(=O)OCN2C(=O)c3ccccc3C2=O)cc1`, the growth inhibition is -3.45% and the inhibition was 13.3% (inactive). The corresponding values for `Oc1ccc2ccc3cccc[n+]3c2c1` are -4.35% and 53.1% (active). `CC(C)(C)NC(=O)c1cc(NC(=O)c2ccco2)cc(NC(=O)c2ccco2)c1`: the inhibition is 11.3% (inactive). As for `CCC(C)NC(=O)CCCc1ccccc1` (stereo not drawn), the growth inhibition was -2.38% and the inhibition is 7.79% (inactive). Regarding `O=C(CN1C(=O)CC(c2ccccc2)=Nc2ccccc21)NC1CCCCC1`, the growth inhibition came to -28.6% and the inhibition was 18.7% (inactive). Consider `Cc1c(C(=O)CN2CCOCC2)[nH]c2ccccc12`, for which the growth inhibition came out at 18.5% and the inhibition is 16.8% (inactive). For the compound `Cc1[nH][nH]c(=O)c1N=Nc1ccccc1`, the growth inhibition was 8.33% and the inhibition was 28.6% (inactive). As to `Cc1nnc(SCC(=O)N2CCN(c3ccccc3)CC2)n1-c1ccccc1`, the growth inhibition was found to be -9.52% and the inhibition was 1.9% (inactive). The corresponding values for `Cc1cc(N2CCN(S(=O)(=O)c3ccc(C)c(C)c3)CC2)c2ccccc2n1` are 3.23% and 10.4% (inactive).

For `COc1ccccc1-n1nnnc1S(=O)(=O)Cc1ccc(Cl)cc1`, the growth inhibition was -20.6% and the inhibition is 24.8% (inactive). Take `CC(C)(C)n1nnnc1C(c1ccc(Cl)cc1)N1CCSCC1` (stereo not drawn): the growth inhibition is -17.4% and the inhibition was 13.7% (inactive). On to `COc1ccc(-c2nnc(SCC(=O)c3ccc4c(c3)OCCO4)o2)cc1`, for which the growth inhibition turned out to be -27.1% and the inhibition was 9.99% (inactive).

For the origin of these results see PubChem BioAssay AID688 (PCMD, 2007).
